This is a sample that favours compounds with a hit; in the whole collection about 2.1% have one here.
SUMO Mot1 rescue = yeast Mot1-301 growth rescue at high temperature, primary screen, SUMOylation pathway inhibitor project, S. cerevisiae, ATP luminescence, 38.5C | hit rate 1% among 320,000 | S. cerevisiae Mot1-301 growth rescue; percent above DMSO median, 100 means doubled | growth rescue, % at 18.8 µM;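 active means every valid replicate shows activation above 250% relative to neutral control wells; inactive means the rest, any valid replicate at or below 250%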
UCH37 DUB inh = inhibitors of human UCH37 deubiquitinase, primary screen, biochemical, Ub-AMC cleavage, fluorescence; hit rate 0.33% among 330,000; inhibition, % (no concentration beside the values); Ubiquitin carboxyl-terminal hydrolase isozyme L5 (Homo sapiens), Q9Y5K5; purified proteasome/UCH37; AID 588478, 2011;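 active means mean inhibition over replicate wells above about 20%, limit read from the data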
Target sequence (Q9Y5K5 whole entry, looked up): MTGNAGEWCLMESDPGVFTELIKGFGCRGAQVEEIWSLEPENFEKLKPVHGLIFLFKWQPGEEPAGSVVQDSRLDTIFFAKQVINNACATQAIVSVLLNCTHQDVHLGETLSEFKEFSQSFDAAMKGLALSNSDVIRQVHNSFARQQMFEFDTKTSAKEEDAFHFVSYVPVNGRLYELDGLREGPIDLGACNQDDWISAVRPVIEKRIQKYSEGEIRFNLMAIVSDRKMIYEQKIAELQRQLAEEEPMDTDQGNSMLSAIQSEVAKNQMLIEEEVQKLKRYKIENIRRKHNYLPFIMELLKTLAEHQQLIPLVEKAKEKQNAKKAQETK
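System: Proteasome-associated human UCH37 deubiquitinase; Input: 0.15 nM proteasome in added enzyme buffer; Also added: Ub-AMC substrate from 1 µM stock; Incubation: 30 min compound-proteasome preincubation then 25 min substrate reaction, room temperature; Detection: fluorescence, ex 355 nm, em 460 nm; Read-out: % inhibition of Ub-AMC cleavage fluorescence; Benchmarks: no-proteasome and no-compound wells.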
Efflux pump inh = inhibitors of Candida efflux pumps in yeast, primary screen, S. cerevisiae, Nile Red, multiplex | S. cerevisiae Candida pump triplex | inhibition, % at 10 µM | hit rate 0.44% among 330,000 | AID 485275, 2010;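 active means plate passing quality check with inhibition over a set limit, or well fluorescence over plate mean plus 4 SD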;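 further: Nile Red retained in pooled yeast measured as flow cytometry median fluorescence; higher means more Nile Red kept so more efflux inhibition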
RTF Ca sens act = cardiac RTF calcium sensitivity activators, primary screen, biochemical, IANBD-TnC fluorescence, EC20 calcium; Troponin I, cardiac muscle (Homo sapiens) + Troponin T, cardiac muscle (Homo sapiens) + …; IANBD-labeled TnC RTF fluorescence at EC20 calcium; 0% EC20 calcium, 100% full calcium; activation, % at 7.2 µM; hit rate 0.24% among 340,000;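 active means activation above the mean over all tested compounds plus 3 SD, cut at about 30% in these data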;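 further: rise in fluorescence read as greater calcium sensitivity of cardiac thin filaments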
RTF Ca sens inh = cardiac RTF calcium sensitivity inhibitors, primary screen, biochemical, IANBD-TnC fluorescence, EC70 calcium; Troponin I, cardiac muscle (Homo sapiens) + Troponin T, cardiac muscle (Homo sapiens) + …; IANBD-labeled cardiac RTF, Ca2+ fluorescence; inhibition, % at 7.15 µM; hit rate 0.12% among 340,000; AID 493244, 2011;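 active means inhibition above the mean inhibition of all tested compounds plus 3 SD, cut at about 17% in these data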;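 further: assay run at fixed EC70 calcium of 1.6 mM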
ARNT TACC3 PPI = disruptors of ARNT/TACC3 protein interaction, primary screen, biochemical, AlphaScreen, single concentration. Transforming acidic coiled-coil-containing protein 3 (Homo sapiens), Q9Y6A5. AlphaScreen His-ARNT PAS-B/GST-TACC3 binding, luminescence; TACC3 fragment carries E629A point mutation. inhibition, % at 9.99 µM. hit rate 0.66% among 390,000. AID 623870, 2012;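 active means mean inhibition of replicates at least 50% and at least half of replicates each reaching 50%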
Large screens that a line does not name were inactive.

CC1(C)Cc2ccccc2C2=C(C(=O)N3CCCCCC3)C(=O)C(=O)N21	SUMO Mot1 rescue 307
Cn1c(C=NNC(=O)c2ccccc2Br)nc2ccccc21	none (no result: SUMO Mot1 rescue, Efflux pump inh, RTF Ca sens act, RTF Ca sens inh, ARNT TACC3 PPI)
Oc1ccccc1C=NNC(=S)NC1CC2CC1C1C=CCC21 (stereo not drawn)	none (no result: SUMO Mot1 rescue, Efflux pump inh, RTF Ca sens act, RTF Ca sens inh, ARNT TACC3 PPI)
COCc1cc(=O)n2[nH]c(C)cc2n1	none
O=C(NN=Cc1ccc2c(c1)OCO2)c1ccco1	none (no result: SUMO Mot1 rescue, Efflux pump inh, RTF Ca sens act, RTF Ca sens inh, ARNT TACC3 PPI)
COc1ccc(-c2cc(-c3ccc(F)cc3)nc(N3CCN(C)CC3)n2)cc1	none
COC(=O)c1cnn(-c2ccccc2)c1C=NNC(=S)Nc1ccccc1	none (no result: SUMO Mot1 rescue, Efflux pump inh, RTF Ca sens act, RTF Ca sens inh, ARNT TACC3 PPI)
O=C(Nc1nc(-c2ccccn2)cs1)c1ccc(S(=O)(=O)N2CCCCC2)cc1	none (no result: UCH37 DUB inh, RTF Ca sens act, RTF Ca sens inh, ARNT TACC3 PPI)
Cc1cccc(C(=O)NC(C(=O)Nc2nc(-c3ccccn3)cs2)C(C)C)c1 (stereo not drawn)	none
O=C(Nc1ccccc1N1CCN(C(=O)c2ccccc2)CC1)c1cc2ccccc2o1	SUMO Mot1 rescue 264
COc1ccccc1Nc1nc(N)nc(CN2CCCCCC2)n1	ARNT TACC3 PPI 89
Cc1[nH]n(-c2ccccc2)c(=O)c1C=NNC(=O)c1cccc([N+](=O)[O-])c1	none (no result: SUMO Mot1 rescue, Efflux pump inh, RTF Ca sens act, RTF Ca sens inh, ARNT TACC3 PPI)
COc1ccc(-c2csc(NC(=O)C3CC(=O)N(c4ccc5c(c4)OCCO5)C3)n2)cc1 (stereo not drawn)	none
CC(C)(C)c1nnc(N/N=C/c2ccccc2O)n(N)c1=O	ARNT TACC3 PPI 60 (no result: UCH37 DUB inh)
COc1cc(C(=O)N2CCN(C(=O)COc3ccc4ccccc4c3)CC2)cc(OC)c1OC	UCH37 DUB inh 28
CCOC(=O)c1ccc2c(c1)n(CC)c(/C=C/N(C)c1ccccc1)[n+]2CC	UCH37 DUB inh 23.5
CC1(C)C=C2C(=NN(c3ccccc3)C(N)=C2C#N)CO1	ARNT TACC3 PPI 46 (no result: UCH37 DUB inh)
Cc1onc(-c2ccccc2Cl)c1C(=O)Nc1ccc(S(=O)(=O)Nc2nccs2)cc1	UCH37 DUB inh 30.0
COc1ccc(CNC(=O)/C=C/c2ccc(S(=O)(=O)N3CCOCC3)cc2)cc1	none
CCOC(=O)c1c(N)sc(C(=O)N2CCCCC2)c1C	ARNT TACC3 PPI 47.0
Cc1nnc2sc(SCC(=O)Nc3ccc(Br)cc3)nn2c1=O	ARNT TACC3 PPI 74
O=C(COc1ccc(C=NNC(=O)c2ccncc2)cc1)Nc1cccc([N+](=O)[O-])c1	none (no result: SUMO Mot1 rescue, Efflux pump inh, RTF Ca sens act, RTF Ca sens inh, ARNT TACC3 PPI)
CN(C)CCC=C1c2ccccc2CCc2ccccc21	UCH37 DUB inh 22
C=CCn1cc(C=NNC(=O)COc2cccc3cccnc23)c2ccccc21	none (no result: SUMO Mot1 rescue, Efflux pump inh, RTF Ca sens act, RTF Ca sens inh, ARNT TACC3 PPI)
CN(C)c1ccc(/C=C/c2nc3ccccc3c(=O)n2CCO)cc1	RTF Ca sens act 38
O=C(CSc1ccc2nnc(-c3ccncc3)n2n1)Nc1ccc2c(c1)OCO2	none
Oc1ccc2nnc3c(Br)cnn3c2c1	RTF Ca sens act 84.3 (no result: UCH37 DUB inh)
CC1C(=NO)C(CN(C)C)C2CC1C2(C)C (stereo not drawn)	none (no result: SUMO Mot1 rescue, Efflux pump inh, RTF Ca sens act, RTF Ca sens inh, ARNT TACC3 PPI)
CCN(CCCNC(=O)C1c2ccccc2C(=O)N(CCOC)C1c1ccc(F)cc1)Cc1ccccc1 (stereo not drawn)	none
CC(Oc1ccccc1)C(=O)Nc1nc(-c2ccccn2)cs1 (stereo not drawn)	ARNT TACC3 PPI 68 (no result: SUMO Mot1 rescue, Efflux pump inh)
Cc1ccccc1CC1S/C(=N/N=Cc2ccco2)NC1=O (stereo not drawn)	none (no result: SUMO Mot1 rescue, Efflux pump inh, RTF Ca sens act, RTF Ca sens inh, ARNT TACC3 PPI)
Nc1ccc(C(=O)NN=Cc2cc(N=Nc3cccc4ccccc34)ccc2O)cc1	none (no result: SUMO Mot1 rescue, Efflux pump inh, RTF Ca sens act, RTF Ca sens inh, ARNT TACC3 PPI)
CSc1ccccc1-c1nnc(NC(=O)Cc2ccccc2)o1	none
COc1ccc(OC)c(NC(=O)CSc2nn3c(=O)c(C)nnc3s2)c1	ARNT TACC3 PPI 69
COc1ccccc1C(=O)NN(C)C1=NS(=O)(=O)c2ccccc21	RTF Ca sens act 59.9
CCCOc1ccccc1C(=O)N(Cc1cccs1)C1CCS(=O)(=O)C1 (stereo not drawn)	none
O=C1CCN(CCCc2ccccc2)CCN1[C@H](CO)c1ccccc1	UCH37 DUB inh 28.1
CC(=O)N=Cc1c(C)c(C#N)c(=O)n(C)c1O	none (no result: SUMO Mot1 rescue)
O=C(CCC(=O)Nc1ccc(F)cc1)NN=Cc1ccncc1	none (no result: SUMO Mot1 rescue, Efflux pump inh, RTF Ca sens act, RTF Ca sens inh, ARNT TACC3 PPI)
Cc1cc(C(=O)N/N=C/c2c(C)[nH]n(-c3ccccc3)c2=O)n[nH]1	ARNT TACC3 PPI 84 (no result: UCH37 DUB inh)
O=C(/C=C/c1ccco1)Nc1nc(-c2ccccn2)cs1	ARNT TACC3 PPI 65
CCOc1ccc(-c2n[nH]c(C)c2Oc2ccccc2OC)c(O)c1	none
O=S(=O)(/C=C/c1ccccc1)NC1CCCCCCC1	SUMO Mot1 rescue 328
Cc1ccc(S(=O)(=O)N2CCOCC2)cc1C(=O)Nc1nc(-c2ccccn2)cs1	ARNT TACC3 PPI 75
COc1cccc(C(=O)NN=Cc2ccc(OC)c(COc3ccccc3C(N)=O)c2)c1	none (no result: SUMO Mot1 rescue, Efflux pump inh, RTF Ca sens act, RTF Ca sens inh, ARNT TACC3 PPI)
Cc1ccccc1CS(=O)(=O)c1ncc(Cl)c(C(=O)Nc2ccc(F)cc2)n1	SUMO Mot1 rescue 316.4
O=[N+]([O-])c1cccc(C=NNc2nnc(-c3ccccc3)c(-c3ccccc3)n2)c1	none (no result: SUMO Mot1 rescue, Efflux pump inh, RTF Ca sens act, RTF Ca sens inh, ARNT TACC3 PPI)
Oc1ccc(/C=N/Nc2nn3cnnc3c3ccccc23)cc1	none (no result: UCH37 DUB inh)

Compound activity: PubChem BioAssay, several laboratories
